Among the data in ChEMBL document CHEMBL4261638, “Synthesis and in vitro evaluation of diverse heterocyclic diphenolic compounds as inhibitors of DYRK1A” (Bioorg Med Chem, 2018) are Activity values, retold here.

Assay [1] concerns the target Dual specificity tyrosine-phosphorylation-regulated kinase 1A (Homo sapiens) (UniProt Q13627). As to the kind of experiment: Inhibition of N-terminal His-tagged human Dyrk1A (126 to 490 residues) expressed in Escherichia coli BL21 (DE3) cells at 1 uM using Woodtide as substrate assessed as remaining enzyme activity after 10 mins in presence of [gamma-32P]-ATP by microbeta scintillation counting method. Summed up: (§1)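 Recombinant DYRK1A kinase assay with Woodtide as the peptide substrate and ATP at 100 μM. Each compound was tested at two concentrations, 1 μM and 10 μM. Results are given as the percentage of DYRK1A activity remaining relative to the uninhibited enzyme.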

Assay [2] has the same target. As to the kind of experiment: Inhibition of N-terminal His-tagged human Dyrk1A (126 to 490 residues) expressed in Escherichia coli BL21 (DE3) cells at 10 uM using Woodtide as substrate assessed as remaining enzyme activity after 10 mins in presence of [gamma-32P]-ATP by microbeta scintillation counting method. A digest of the protocol:
as §1

Regarding `Oc1ccc2c(c1)CNc1cc(O)ccc1N2`, the values for the Activity in assay [1] and in assay [2] were 104% and 113%, respectively.
For the molecule `Oc1ccc(-c2nc[nH]c2-c2ccc(O)cc2)cc1`, the Activity amounted to 100% in assay [1] and 79% in assay [2].
The like results for `Oc1ccc(-c2cnc3nccc(-c4ccc(O)cc4)c3c2)cc1` were, in that order, 67% and 30%.
Take `Oc1ccc(-c2ccc(-c3cc(-c4ccc(O)cc4)n[nH]3)nc2)cc1`: the Activity in assay [1] was found to be 110%; in assay [2], 98%.
The corresponding values for `Nc1nc2ccc(-c3ccc(O)cc3)cc2n1-c1ccc(O)cc1` are 74% and 43%.
The like results for `O=C(Nc1ccc(O)cc1)c1cncc2nnc(-c3ccc(O)cc3)n12` were, in that order, 99% and 99%.
The like results for `Oc1ccc(-c2cnc3[nH]cc(-c4ccc(O)cc4)c3c2)cc1` were, in that order, 3.3% and 3.3%.
As for `Oc1ccc(-c2nnc3cncc(OCCc4cccc(O)c4)n23)cc1`, the Activity is 94% in assay [1] and 91% in assay [2].
The like results for `O=C(Nc1cccc(O)c1)c1cncc2nnc(-c3ccc(O)cc3)n12` were, in that order, 104% and 102%.
The like results for `CC(=O)Nc1nc2ccc(-c3ccc(O)cc3)cc2n1-c1ccc(O)cc1` were, in that order, 106% and 107%.
The corresponding values for `Oc1ccc(CCOc2cncc3nnc(-c4ccc(O)cc4)n23)cc1` are 94% and 99%.
As to `Oc1ccc(-c2ccnc(-c3cc(-c4ccc(O)cc4)n[nH]3)c2)cc1`, the Activity in assay [1] was 64%; in assay [2], 9%.
The like results for `Oc1ccc(-c2ccnc(-c3cc(-c4ccc(O)cc4)ccn3)c2)cc1` were, in that order, 90% and 83%.
